Measurements: PubChem BioAssay AID624402 (The Scripps Research Institute Molecular Screening Center, 2012)
Calls of active or inactive are those of the source.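 Rule for the calls: active = binding altered by at least 10% in every panel; inactive = the rest.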

Test system: aryl hydrocarbon receptor (Cavia porcellus)
Assay: stimulation of AhR transformation and DNA binding – biochemical, radiometric EMSA, guinea pig liver cytosol, counter-screen for AhR activator project, late-stage follow-up (AID 624402)
Conditions: AhR-DRE EMSA, hits give high values
How it was run: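 Assay system – guinea pig liver cytosol containing native aryl hydrocarbon receptor · Medium – HEDG buffer at pH 7.5 · Probe or stimulus – Poly dIdC and [32P]-DRE probe · Dosing – single 10 µM compound dose per reaction · Schedule – 2.5 h compound exposure at room temperature, 15 min per later addition · Detection – radiometric EMSA, phosphorimaging · Repeats – triplicates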

Row | inhibition (run 1, at 10 µM) | inhibition (run 2, at 10 µM) | Structure (SMILES)
1 | 15.4% | 12.5% | Nc1nc(Cl)cc(Nc2ccccc2F)n1
2 | 5.8% (inactive) | 5.3% (inactive) | Cc1cc(Br)cc(C)c1Nc1ccnc(Nc2ccc(C#N)cc2)n1
3 | 9.5% (inactive) | 7.1% (inactive) | O=C(CSc1nc(-c2ccc(F)cc2)cs1)Nc1ccccn1
4 | 32.8% | 28.8% | Cc1ccc(-c2cc(-c3ccc(Cl)cc3)n[nH]2)c(O)c1
5 | 8.4% (inactive) | 5.4% (inactive) | CCOC(=O)c1c(C)nn(-c2cc(Cl)ccc2Cl)c1C
6 | 6.4% (inactive) | 4.4% (inactive) | CCOc1ccccc1NC(=O)c1ccc(C(=O)Nc2ccccc2OCC)nc1
7 | 6.4% (inactive) | 5.5% (inactive) | COc1ccc(O)c(-c2cc(-c3cccs3)[nH]n2)c1
8 | 42.7% | 39.8% | Cc1ccc(-c2cc(-c3cccc(F)c3)n[nH]2)c(O)c1
9 | 9.7% (inactive) | 8.4% (inactive) | COc1ccc(Cl)cc1NC(=O)c1ccc(C(=O)Nc2cc(Cl)ccc2OC)nc1

More lines, now with the values behind:

Row | Structure (SMILES) | inhibition (run 1, at 10 µM) | inhibition (run 2, at 10 µM)
10 | Cc1cccc(C)c1NC(=O)c1ccc(C(=O)Nc2c(C)cccc2C)nc1 | 8.6% (inactive) | 9% (inactive)
11 | CN(Cc1cc(-c2cccs2)n[nH]1)Cc1coc2ccccc2c1=O | 22.1% | 19%
12 | COc1ccc(Nc2cc(Cl)nc(N)n2)cc1 | 10% (inactive) | 7.1% (inactive)
13 | COc1ccc(Nc2cc(Cl)nc(N)n2)cc1OC | 7.5% (inactive) | 5.6% (inactive)
14 | Cc1ccnc(NC(=O)CSc2nc3ccccc3s2)c1 | 19.7% | 17.3%
15 | Cc1ccc(O)c(-c2cc(-c3ccccc3Cl)[nH]n2)c1 | 58.4% | 51.9%
16 | COc1ccc(NC(=O)c2ccc(C(=O)Nc3ccc(OC)cc3OC)nc2)c(OC)c1 | 6.9% (inactive) | 11.8% (inactive)
17 | O=C(CSc1nc2ccccc2s1)Nc1ccccn1 | 41.3% | 38.5%
18 | Cc1cccc(NC(=O)c2cc(-c3ccc(C)cc3O)n[nH]2)c1 | 8.2% (inactive) | 4.3% (inactive)
19 | COc1ccc(-c2cc(-c3ccc(C)cc3O)[nH]n2)cc1 | 4.8% (inactive) | 3.2% (inactive)
20 | Cc1ccc(NC(=O)c2ccc(C(=O)Nc3ccc(C)cc3C)nc2)c(C)c1 | 13.3% | 9.3% (inactive)
21 | Cc1csc(SCC(=O)Nc2ccccn2)n1 | 6.2% (inactive) | 6.7% (inactive)
22 | O=C(CSc1nc2ccccc2s1)Nc1ccc(Cl)cn1 | 16.3% | 19.4%
23 | Nc1nc(Cl)cc(Nc2ccc(Oc3ccccc3)cc2)n1 | 10.9% (inactive) | 8.5% (inactive)
24 | Cc1cc(Nc2ccc(F)cc2)nc(N)n1 | 9.6% (inactive) | 5.6% (inactive)
25 | Cc1ccc(-c2cc(-c3ccc(F)cc3)n[nH]2)c(O)c1 | 50.8% | 47.5%
